# Reference: ChEMBL document CHEMBL4373712, “Bioactivatable Pseudotripeptidization of Cyclic Dipeptides To Increase the Affinity toward Oligopeptide Transporter 1 for Enhanced Oral Absorption: An Application to Cyclo(l-Hyp-l-Ser) (JBP485)” (J Med Chem, 2019)
# Key:
# [1] = Half life in 0.1 M HCl at 5 mM by HPLC analysis; type: physicochemical
# Method in brief: (§1)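 Compound at 5 mM in 0.1 M HCl, pH 4.5 acetate buffer, pH 5.8/6.8/7.2 phosphate buffers, SGF (pH 1.2) and SIF (pH 6.8), prepared per Chinese Pharmacopoeia. Samples taken at 0-20 h and analyzed by HPLC-UV. k = 2.303×slope of log C versus time; t1/2 = 0.693/k.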
# [2] = Half life in pH 5.8 phosphate buffer at 5 mM by HPLC analysis; type: physicochemical; method in brief: as §1
# [3] = Half life in pH 6.8 phosphate buffer at 5 mM by HPLC analysis; type: physicochemical; method in brief: as §1
# [4] = Half life in pH 7.2 phosphate buffer at 5 mM by HPLC analysis; type: physicochemical; method in brief: as §1
# [5] = Half life in pH 1.2 simulated gastric fluid at 5 mM by HPLC analysis; type: ADME; method in brief: as §1
# [6] = Half life in Sprague-Dawley rat liver homogenates at 5 mM by HPLC analysis; type: ADME, tissue-based
# Method in brief: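 Jejunum and liver homogenates from male SD rats in pH 7.4 PBS, adjusted to 200 µg/mL protein, and rat plasma. Each incubated with compound at 5 mM at 37 °C.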
# [7] = target: T1, Solute carrier family 15 member 1 (Homo sapiens, UniProt P46059); assay: Substrate activity at PEPT1 in human Caco2 cells assessed as protein-mediated drug uptake at 0.5 mM measured after 10 mins in pH 6 HBSS buffer by UPLC-MS/MS analysis; type: ADME, cell-based; details: caco-2, pH 6, 10 min, 500 µM
# T1 sequence (P46059 whole entry): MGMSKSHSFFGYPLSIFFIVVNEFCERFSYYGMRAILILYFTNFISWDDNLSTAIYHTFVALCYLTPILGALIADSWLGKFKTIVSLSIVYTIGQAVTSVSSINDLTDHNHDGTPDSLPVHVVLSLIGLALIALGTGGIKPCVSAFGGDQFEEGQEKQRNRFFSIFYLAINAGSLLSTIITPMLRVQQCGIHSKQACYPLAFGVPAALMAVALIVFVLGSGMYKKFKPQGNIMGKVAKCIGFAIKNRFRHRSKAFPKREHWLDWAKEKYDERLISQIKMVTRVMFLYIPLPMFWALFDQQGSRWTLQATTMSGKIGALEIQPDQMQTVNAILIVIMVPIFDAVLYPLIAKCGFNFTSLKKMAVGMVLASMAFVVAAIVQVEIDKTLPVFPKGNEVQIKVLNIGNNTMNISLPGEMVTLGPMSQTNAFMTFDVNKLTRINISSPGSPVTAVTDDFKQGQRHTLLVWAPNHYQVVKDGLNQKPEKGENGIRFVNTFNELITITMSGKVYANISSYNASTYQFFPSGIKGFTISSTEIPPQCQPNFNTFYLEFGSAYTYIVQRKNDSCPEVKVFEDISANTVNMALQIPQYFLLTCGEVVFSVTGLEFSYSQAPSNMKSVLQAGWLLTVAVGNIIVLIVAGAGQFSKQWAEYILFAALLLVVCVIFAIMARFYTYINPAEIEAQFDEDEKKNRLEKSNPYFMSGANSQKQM
# Method in brief: (§2)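 Caco-2 cells incubated 10 min with 0.5 mM compound in HBSS at pH 6.0 or pH 7.4, washed three times in ice-cold PBS pH 7.4, homogenised. Protein by DC assay; drug by UPLC-MS/MS; n=3.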
# [8] = target: T1, Solute carrier family 15 member 1; assay: Substrate activity at PEPT1 in human Caco2 cells assessed as protein-mediated drug uptake at 0.5 mM measured after 10 mins in pH 7.4 HBSS buffer by UPLC-MS/MS analysis; type: ADME, cell-based; details: caco-2, pH 7.4, 10 min, 500 µM; method in brief: as §2
# [9] = target: T1, Solute carrier family 15 member 1; assay: Substrate activity at PEPT1 in human Caco2 cells assessed as inhibition of Gly-Sar uptake measured after 10 mins by UPLC-MS/MS analysis; type: cell-based
# Method in brief: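 Caco-2 cells with 0.5 mM Gly-Sar probe substrate and competitor at 0.5–50 mM. IC50 by nonlinear fitting; n=3.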
# Rattus norvegicus = assay: Anti-hepatitis activity in ANIT-induced po dosed Sprague-Dawley rat model of cholestasis assessed as reduction in serum total bilirubin level administered 30 mins prior to ANIT challenge and subsequent dosing at 8, 22, 32, and 46 hrs post ANIT challenge and measured 48 hrs post ANIT challenge; type: functional, organism-based
# Method in brief: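 Male SD rats, 6 weeks old, fasted 12 h, 6 per group. Cholestasis induced by ANIT 50 mg/kg ip in olive oil. Test agents were given in water; UDCA 100 mg/kg was given orally in CMC-Na. Dosing at 30 min before and 8, 22, 32 and 46 h after ANIT. Serum taken from the abdominal aorta under chloral hydrate anesthesia at 48 h; total bilirubin measured with an assay kit.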
# [10] = target: T2, Solute carrier organic anion transporter family member 2B1 (Homo sapiens, UniProt O94956); assay: Substrate activity at OATPB in human Caco2 cells assessed as protein-mediated drug uptake at 0.5 mM measured after 10 mins in absence of OATPB substrate captopril by UPLC-MS/MS analysis; details: caco-2, 10 min, 500 µM
# T2 sequence (O94956 whole entry): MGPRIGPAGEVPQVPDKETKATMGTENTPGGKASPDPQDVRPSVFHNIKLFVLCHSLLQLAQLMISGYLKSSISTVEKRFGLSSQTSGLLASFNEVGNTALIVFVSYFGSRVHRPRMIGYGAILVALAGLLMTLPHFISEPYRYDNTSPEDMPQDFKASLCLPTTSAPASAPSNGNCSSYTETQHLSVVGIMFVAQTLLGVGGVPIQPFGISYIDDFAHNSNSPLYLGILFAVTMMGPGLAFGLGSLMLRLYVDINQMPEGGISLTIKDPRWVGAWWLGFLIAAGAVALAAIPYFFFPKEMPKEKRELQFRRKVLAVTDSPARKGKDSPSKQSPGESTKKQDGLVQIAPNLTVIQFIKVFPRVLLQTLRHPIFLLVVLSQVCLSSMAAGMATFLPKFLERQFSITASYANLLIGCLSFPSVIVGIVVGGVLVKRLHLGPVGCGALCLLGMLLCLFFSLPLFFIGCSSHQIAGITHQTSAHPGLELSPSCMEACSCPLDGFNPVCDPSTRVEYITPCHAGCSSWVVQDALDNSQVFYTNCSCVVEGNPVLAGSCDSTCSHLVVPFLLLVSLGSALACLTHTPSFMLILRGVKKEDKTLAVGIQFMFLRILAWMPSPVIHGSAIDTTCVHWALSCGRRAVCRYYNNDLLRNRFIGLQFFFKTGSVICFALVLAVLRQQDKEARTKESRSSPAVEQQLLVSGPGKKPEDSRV
half-life at 5000 µM [1],half-life at 5000 µM [2],half-life at 5000 µM [3],half-life at 5000 µM [4],half-life at 5000 µM [5],half-life at 5000 µM [6],Drug uptake [7],Drug uptake [8],IC50 [9],Drug uptake [10],SMILES,Activity (Rattus norvegicus)
> 20 h,> 20 h,> 20 h,> 20 h,> 20 h,> 20 h,Active,Not Active,18.2 mM,Not Active,O=C1N[C@@H](CO)C(=O)N2C[C@H](O)C[C@@H]12,Dose-dependent effect
> 20 h,> 20 h,7.7 h,5.5 h,> 20 h,0.86 h,Active,Not Active,2.9 mM,Not Active,CC(C)[C@H](N)C(=O)OC[C@@H]1NC(=O)[C@@H]2C[C@@H](O)CN2C1=O,Dose-dependent effect
